The test system of assay [1] is Rattus norvegicus. In words: Antihypertensive activity was determined in cannulated spontaneously hypertensive rats(SHR) and maximum decrease of mean arterial blood pressure (MABP) at 10 mg/kg oral dose. It is filed as functional, Artery. In outline: (§1)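 Cannulated SHR given compound by gastric gavage in 0.5% methylcellulose (5 mL/kg), doses 0.1–50 mg/kg, 4–8 animals per dose, after 1-h equilibration. MABP recorded for 4 h; maximal % decrease reported with time to peak effect. Significance by two-way analysis of variance.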

The subject of assay [2] is Rattus norvegicus. In words: Vasopressor responses to epinephrine as a measure of the alpha-1-adrenoceptor blocking activity at 10 mg/kg administered orally was reported to be antagonized. Further details: dose 10 mg/kg. It counts as functional, organism-based.
The test system of assay [3] is Rattus norvegicus. In words: Antihypertensive activity was determined in cannulated spontaneously hypertensive rats(SHR) and maximum decrease of mean arterial blood pressure (MABP) at 1 mg/kg oral dose. It is filed as functional, Artery. In outline:
as §1

The test system of assay [4] is Rattus norvegicus. In words: Antihypertensive activity was determined in cannulated spontaneously hypertensive rats(SHR) and maximum decrease of mean arterial blood pressure (MABP) at 5 mg/kg oral dose. It counts as functional, Artery. In outline:
as §1

The test system of assay [5] is Rattus norvegicus. In words: Vasopressor responses to epinephrine as a measure of the alpha-1-adrenoceptor blocking activity at 1 mg/kg administered orally was reported to be reveresed. It counts as functional, organism-based. Further details: dose 1 mg/kg.
In assay [6] the test system is Rattus norvegicus. In words: Antihypertensive activity was determined in cannulated spontaneously hypertensive rats(SHR) and marked bradycardia was reported at a dose of 10 mg/kg. It counts as functional, organism-based. Also on record: dose 10 mg/kg.
The subject of assay [7] is Rattus norvegicus. In words: Antihypertensive activity was determined in cannulated spontaneously hypertensive rats(SHR) and marked bradycardia was reported at a dose of 5 mg/kg. It is filed as functional, organism-based. Also on record: dose 5 mg/kg.
The test system of assay [8] is Rattus norvegicus. In words: Vasopressor responses to epinephrine as a measure of the alpha-1-adrenoceptor blocking activity at 5 mg/kg administered orally was reported to be reveresed. It counts as functional, organism-based. Also on record: dose 5 mg/kg.
In assay [9] the test system is Rattus norvegicus. In words: Vasopressor responses to epinephrine as a measure of the alpha-1-adrenoceptor blocking activity at 10 mg/kg administered orally was reported to be reveresed. It is filed as functional, organism-based. Further details: dose 10 mg/kg.
The test system of assay [10] is Rattus norvegicus. In words: Antagonism of vasopressor responses to epinephrine as a measure of the alpha-1-adrenoceptor blocking activity at 10 mg/kg administered orally was reported to have no change. It is filed as functional, organism-based. Also on record: dose 10 mg/kg.
The subject of assay [11] is Rattus norvegicus. In words: Antihypertensive activity was determined in cannulated spontaneously hypertensive rats(SHR) and heart rate response was reported to reduce by 10-25% after 4 hr at a peroral dose of 10 mg/kg. It counts as functional, organism-based. Further details: dose 10 mg/kg.
Assay [12] has as its system Rattus norvegicus. In words: Antihypertensive activity was determined in cannulated spontaneously hypertensive rats(SHR) and maximum decrease of mean arterial blood pressure (MABP) at 50 mg/kg oral dose. It counts as functional, Artery. In outline:
as §1

Assay [13] deals with Rattus norvegicus. In words: Antagonism of vasopressor responses to epinephrine as a measure of the alpha-1-adrenoceptor blocking activity at 50 mg/kg administered orally was reported to be reversed. Also on record: dose 50 mg/kg. It is filed as functional, organism-based.
The test system of assay [14] is Rattus norvegicus. In words: Antihypertensive activity was determined in cannulated spontaneously hypertensive rats(SHR) and maximum decrease of mean arterial blood pressure (MABP) at 0.5 mg/kg oral dose. It counts as functional, Artery. In outline: as §1
Assay [15] relates to Rattus norvegicus. In words: Antihypertensive activity was determined in cannulated spontaneously hypertensive rats(SHR) and marked bradycardia was reported at a dose of 50 mg/kg. It counts as functional, organism-based. Further details: dose 50 mg/kg.
In assay [16] the test system is Rattus norvegicus. In words: Vasopressor responses to epinephrine as a measure of the alpha-1-adrenoceptor blocking activity at 0.5 mg/kg administered orally was reported to be antagonized. It is filed as functional, organism-based. Also on record: dose 0.5 mg/kg.

The source made the active and inactive calls. The rule behind the calls is not given here.

For `Cc1c2n(c3ccccc13)CCC1C2NCCN1C(C)C.Cl.Cl` (stereo not given), the “Decrease in MABP” value in the assay with Rattus norvegicus [1] was determined as 12%. The Activity result in the assay on Rattus norvegicus [2] was “Vasopressor response antagonized”.

Consider `CCN1CCN(CC)[C@H]2c3c(C)c4ccccc4n3CC[C@@H]21.Cl.Cl`, for which the figures for the “Decrease in MABP” value in the assay with Rattus norvegicus [1], in the assay with Rattus norvegicus [3] and in the assay on Rattus norvegicus [4] were 32%, 14% and 28%, respectively. In addition, the Activity result in the assay with Rattus norvegicus [5], in the assay on Rattus norvegicus [8] and in the assay with Rattus norvegicus [9] was “Vasopressor response reveresed” in each case. Moreover, the HR entry in the assay with Rattus norvegicus [6] and with Rattus norvegicus [7] was “Heart rate response was reported to be reduce by 10-25% after 4 hr at a dose of 25 mg/kg” in each case.

Consider `CCN1CCNC2CCn3c(c(C)c4ccccc43)C21` (stereo not given), for which the “Decrease in MABP” value in the assay on Rattus norvegicus [1] is 14%. Moreover, the outcome in the assay on Rattus norvegicus [10] was inactive. Further, in the assay on Rattus norvegicus [11], the HR entry is given as “Heart rate response was reported to reduce by 10-25% after 4 hr at a peroral dose of 10 mg/kg”.

Regarding `CCN1CCN(CCOc2ccccc2)C2CCn3c(c(C)c4ccccc43)C21.Cl.Cl` (stereo not given), the “Decrease in MABP” value with Rattus norvegicus [12] is reported as 22%. In addition, in the assay with Rattus norvegicus [13], the Activity result is given as “Antagonism reversed”.

In the case of `CCN1CCN(C(C)C)C2CCn3c(c(C)c4cc(OC)ccc43)C21.Cl.Cl` (stereo not given), the “Decrease in MABP” value was determined as 8% in the assay with Rattus norvegicus [14], 43% in the assay on Rattus norvegicus [12] and 33% in the assay on Rattus norvegicus [4]. In the assay on Rattus norvegicus [15], the HR result is given as “Heart rate response was reported to reduce by 10-25% after 4 hr at a peroral dose of 5.0 mg/kg”. Moreover, the Activity result in the assay on Rattus norvegicus [16] is reported as “Vasopressor response antagonized”.

(Values after ChEMBL document CHEMBL1123678, “Octahydropyrazino[2',3':3,4]pyrido[1,2-a]indoles. A new class of potent antihypertensive agents” (1987).)
